Source: PubChem (several laboratories)
sEH inh – soluble epoxide hydrolase inhibitors, primary screen, biochemical, human sEH. recombinant human sEH enzymatic activity assay. 91,000 tested, 0.34% active. inhibition, % at 2 µM. AID 707, 2007; in the data active = inhibition above about 80%
Target sequence (P34913 whole entry, looked up): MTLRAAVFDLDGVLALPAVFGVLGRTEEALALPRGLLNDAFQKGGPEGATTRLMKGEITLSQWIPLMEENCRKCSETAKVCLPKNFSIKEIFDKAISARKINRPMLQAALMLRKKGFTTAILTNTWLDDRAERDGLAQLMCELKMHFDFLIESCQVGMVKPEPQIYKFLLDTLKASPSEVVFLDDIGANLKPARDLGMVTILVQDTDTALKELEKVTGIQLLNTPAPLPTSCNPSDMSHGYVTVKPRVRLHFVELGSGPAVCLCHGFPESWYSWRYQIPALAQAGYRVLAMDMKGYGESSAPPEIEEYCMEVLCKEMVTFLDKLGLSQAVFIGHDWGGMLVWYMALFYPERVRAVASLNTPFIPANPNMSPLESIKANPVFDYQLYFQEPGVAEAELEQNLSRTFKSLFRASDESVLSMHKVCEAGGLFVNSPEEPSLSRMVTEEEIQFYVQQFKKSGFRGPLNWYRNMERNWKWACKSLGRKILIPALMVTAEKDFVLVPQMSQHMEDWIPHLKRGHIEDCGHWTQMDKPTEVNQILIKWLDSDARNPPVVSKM
ERa coact inh – ERα–SRC-1 coactivator interaction inhibitors, primary screen, biochemical, TR-FRET, ERα LBD, estradiol-bound. Estrogen receptor (Homo sapiens), P03372. TR-FRET ER-alpha LBD / SRC-1 peptide. 86,000 tested, 1.7% active. AID 629, 2007. inhibition, % at 25.6 µM; in the data active = inhibition above about 50%
sEH act – soluble epoxide hydrolase activators, primary screen, biochemical, human sEH | Bifunctional epoxide hydrolase 2 (Homo sapiens), P34913 | purified human sEH enzymatic activity, activator screen | activation, % at 2 µM | 91,000 tested, 0.04% active; in the data active = activation above about 37%
ERa SRC1 pot – enhancers of ERα–SRC-1 coactivator binding, primary screen, biochemical, TR-FRET, ERα LBD, low estradiol | Estrogen receptor (Homo sapiens), P03372 | TR-FRET ERalpha-LBD/SRC-Cy5 coactivator binding, 2 h; 100 = basal binding, no effect | coactivator binding (% of control), % at 25.6 µM | 86,000 tested, 1.3% active; in the data active = activity above about 200%;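 also: binding measured in presence of low estradiol as agonist stimulus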
ERb coact inh – inhibitors of ERβ-SRC1 coactivator interaction, primary screen, biochemical, TR-FRET, ERβ LBD, SRC-1 peptide; Estrogen receptor beta (Homo sapiens), Q92731; TR-FRET ER-beta LBD / SRC1-Cy5 peptide binding; receptor agonist-loaded with 1 µM estradiol; inhibition, % at 25.6 µM; 86,000 tested, 1.3% active;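 active = compounds whose percent inhibition of the receptor-coactivator binding signal exceeds about 50% in the single-dose screen, limit read from the data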
HIV Rev-RRE inh – HIV-1 Rev-RRE binding inhibitors, primary screen, biochemical, FRET, protein-RNA interaction; 97,000 tested, 0.79% active; P05866; Rev peptide-RRE RNA binding; inhibition, % at 8 µM;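 active = inhibition above the screen-wide mean plus 3 SD, cut at about 35% in these data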
Target sequence (P05866 whole entry, looked up): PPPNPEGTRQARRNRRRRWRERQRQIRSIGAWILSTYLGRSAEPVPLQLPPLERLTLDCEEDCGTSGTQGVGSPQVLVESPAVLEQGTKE
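Test system – labelled RRE RNA duplex and labelled Rev peptide · Reagent – labelled Rev peptide · Doses – one concentration, 8 µM nominal · Incubation – 5 + 15 min at 25 °C · Signal – FRET fluorescence readout · Read-out basis – % inhibition of FRET ratio versus controls · Control set – DMSO wells as 0% and neomycin B wells as 100% inhibition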
A number is an active result; i = inactive; nt = no result shown; [ ] = remark or other dose. Hits are enriched below; roughly 3.5% of the tested compounds scored in any of these assays.

SMILES	sEH inh	ERa coact inh	sEH act	ERa SRC1 pot	ERb coact inh	HIV Rev-RRE inh
CCOc1ccc(NC(=O)c2ccc(S(=O)(=O)N(C)C)cc2)cc1	nt	i	nt	i	i	nt
O=C(NCc1ccc2[nH]c3c(c2c1)CCCC3)N1CCOCC1	nt	i	nt	i	i	39
N#Cc1cc(Oc2cccnc2)c(Oc2cccnc2)cc1C#N	i	i	i	i	61[fluorescence artefact?]	i
CCOc1ccc(C2C(C#N)=C(N)SC(N)=C2C#N)c(OCC)c1	i	nt	i	nt	nt	i
Cn1cnnc1SCC(=O)c1cc2ccccc2oc1=O	i	i	i	i	i	i
Nn1c(Cc2ccccc2F)nnc1SCn1nnc2ccccc2c1=O	nt	i	nt	i	i	i
Fc1ccc(CSc2ncnc3c2oc2ccccc23)cc1	nt	i	nt	i	56.1[fluorescence artefact?]	nt
COc1ccc(Cn2c(C)cc3c(c2=O)C(c2cccs2)C(C#N)=C(N)O3)cc1OC (configuration not stated)	i	i	i	i	i	i
C=CCn1c(COc2ccccc2-c2ccccc2)nnc1SCC(=O)NC(=O)NCc1ccco1	i	i	i	i	i	i
CCCc1nc2sc3c(SCC(=O)NCc4ccco4)ncnc3c2c2c1CCC2	nt	i	nt	255[fluorescence artefact?]	i	nt
CCOC(=O)c1ccc(NC(=O)c2c(O)c3ccccc3n(C)c2=O)cc1	nt	63	nt	i	i	nt
CCCCn1nc(-c2ccccc2)c2nc3ccccc3nc21	i	i	i	i	i	96.6[fluorescence artefact?]
Cc1cccc(S(=O)(=O)c2c(N)n(/N=C/c3ccco3)c3nc4ccccc4nc23)c1	i	i	i	253	i	i
O=C(c1cccc(Cl)c1)N1CCN(C(=O)c2ccccc2F)CC1	i	i	i	i	i	i
Cc1ccc2nc(Nc3nc(=O)c4ccccc4n3C)nc(C)c2c1	nt	60	nt	i	i	nt
CCOC(=O)N1CCC2(CC1)C(C#N)=C(N)Oc1c2sc2nc(C)cc(C)c12	i	i	i	i	i	i
Cn1c(-c2ccc(C=O)s2)nc2c3ccccc3c3ccccc3c21	i	i	i	364.3[fluorescence artefact?]	i	80.6
CCOCCCNC(=O)C(NC(=O)CNC(C)=O)c1ccc(Cl)cc1 (configuration not stated)	i	i	i	i	i	i
CCOc1ccc2cc(C#N)c(SCC(=O)N3CCC(C)CC3)nc2c1	i	i	i	337[fluorescence artefact?]	i	i
CCCSc1nc(SCC(=O)NCc2ccccc2)c2c3c(sc2n1)COC(C)(C)C3	i	i	i	293.7[fluorescence artefact?]	i	i
COc1cc(C2C(C#N)=C(N)Oc3cc(O)ccc32)cc2c1OCO2 (configuration not stated)	nt	i	nt	i	i	nt
O=[N+]([O-])c1ccccc1/C=C/C=N/n1c(-c2ccc(Cl)cc2)n[nH]c1=S	i	nt	i	nt	nt	i
COc1ccc2oc(C(=O)OCC(=O)c3ccc4c(c3)OCCO4)c(C)c2c1	i	i	i	228.6	i	i
O=C(CSc1ncnc2c1oc1ccccc12)NC1CCCCC1	i	56.4[fluorescence artefact?]	i	289.4[fluorescence artefact?]	51.1[fluorescence artefact?]	i
Cn1c(=O)[nH]c(=O)c2c1nc1n2CCCN1CCc1ccccc1	i	65	i	i	62	i
SMILES	sEH inh	ERa coact inh	sEH act	ERa SRC1 pot	ERb coact inh	HIV Rev-RRE inh
COCCCNC(=O)Cn1cc(C(=O)c2cccs2)c2ccccc21	i	i	i	i	i	i
O=c1[nH]c(=O)n(Cc2ccco2)c2c1C(C(F)(F)F)(C(F)(F)F)N=C(Cc1ccccc1)N2	i	i	i	i	i	i
N#CC1=C(N)SC(N)=C(C#N)C1CCC1CCCCC1	i	i	i	242	i	68
CC(=O)c1cccc2c(O)c(C3=Nc4ccccc4C3=O)[nH]c12	i	i	i	i	i	i
CCCCCCCCOc1ccc(C2OC34CCCCC3C(C#N)(C#N)C2(C#N)C(=N)O4)cc1 (configuration not stated)	i	i	i	i	i	43
Cc1cccc(N2CCN(C(=O)c3cc4c(=O)n(C)c5ccccc5c4n3C)CC2)c1C	nt	i	nt	312	i	i
N#Cc1c(NC(=O)CSc2ncnc3sccc23)oc(-c2ccco2)c1-c1ccco1	i	90[fluorescence artefact?]	i	i	73[fluorescence artefact?]	i
CCOc1ccc(NC(=O)N2CCC(c3ccc(C)cc3)C2)cc1 (configuration not stated)	82.1	i	i	i	i	i
CCCC1=[N+](CC)CCn2c(C)ccc21	i	i	i	i	i	i
COCCn1c(C)cc(C(=O)CSc2nncn2-c2ccccc2)c1C	i	i	i	i	i	i
CCOC(=O)CSc1nc2cc(OCC)ccc2cc1C#N	nt	i	nt	351[fluorescence artefact?]	i	nt
CCCCC(=O)Nc1sc(C(=O)N(CC)CC)c(C)c1C(=O)OC	i	i	i	i	i	i
CCOc1ccccc1-n1c(SCC(=O)N2CCCC2)nnc1-c1ccc(O)cc1	i	i	i	i	i	i
CCc1ccc2c(COC(=O)c3n[nH]c4ccccc34)cc(=O)oc2c1	i	i	i	i	i	i
COc1ccc(S(N)(=O)=O)cc1C(=O)NCC1(N2CCCCC2)CCCCC1	i	i	i	i	i	i
COc1cccc(CNC(=O)C2CCN(S(=O)(=O)N3CCCCC3)CC2)c1	i	i	i	i	i	i
O=C(Cc1ccccc1)Nc1cccc(N2CCCC2)c1	i	58[fluorescence artefact?]	i	i	i	i
NC(=O)CSc1nnnn1-c1ccc2c(c1)OCCO2	i	i	i	i	i	i
O=[N+]([O-])c1cccc(/C=C/c2nc(C=Nc3ccc4ccccc4c3)c(O)o2)c1	i	nt	i	nt	nt	49
COc1ccc(/C=C(/C#N)c2cccnc2)cc1OC	nt	i	nt	i	i	nt
CCc1cc2cc(C(=O)Nc3ccc(F)cc3)sc2s1	i	i	i	308[fluorescence artefact?]	i	i
Cc1cc(N2CCN(Cc3ccccc3)CC2)n2nc(C)c(-c3ccccc3)c2n1	i	i	i	i	i	i
COc1nc(-c2ccccc2)ccc1-c1noc(-c2ccc(F)cc2)n1	nt	i	nt	i	i	nt
COc1nc2ccccc2cc1-c1noc(-c2cccnc2)n1	nt	i	nt	215[fluorescence artefact?]	i	nt
Cc1cc2n(c1)CCn1c(C)ccc1-2	i	91[fluorescence artefact?]	i	i	52	46
COc1ccc(-c2nc3cc(NC(=O)Cc4ccc(OC)c(OC)c4)ccc3o2)cc1	80	i	i	273[fluorescence artefact?]	i	i
CCCC1Cc2nc(N3CCCCC3)c(C#N)cc2CO1 (configuration not stated)	i	i	i	i	i	i
Cn1c(N2CCCCC2)cc(=O)n(C)c1=O	i	i	i	i	96[fluorescence artefact?]	i
